Two compounds from ChEMBL document CHEMBL1121364, “Nucleoside conjugates as potential antitumor agents. 3. Synthesis and antitumor activity of 1-(beta-D-arabinofuranosyl)cytosine conjugates of corticosteroids” (1980) can be followed below.

Assay [1] deals with L1210. Description: Antitumor activity in the mice with intraperitoneal implanted L1210 lymphoid leukemia at the dose 25 mg/kg/day x 5 was determined and number of animals survived on 30 th day were reported; 0/8. Type of assay: functional, Mus musculus. Put shortly:
(§1)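 Female C3D2F1/J mice (C3H/HeJ × DBA/2J), groups of six to eight, average weight 25 g. Each mouse got 1 × 10^6 L1210 ascites cells ip, taken from DBA/2Ha donor mice bearing 3-5 day tumors. Compound was dissolved in 0.154 N NaOH and neutralized with 0.154 N HCl (final 0.9% NaCl). Dosed ip daily ×5, starting 24 h after implant. Recorded body weight change on day 8, survival range, median survival and 30-day survivors. ILS = (T/C − 1) × 100.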

The subject of assay [2] is L1210. Kind of assay: Antitumor activity in the mice with intraperitoneal implanted L1210 lymphoid leukemia at the dose 5 mg/kg/day x 5 was determined and number of animals survived on 30 th day were reported; 0/7. The class given is functional, Mus musculus. Put shortly: as §1
Assay [3] deals with L1210. Description: Antitumor activity in the mice with intraperitoneal implanted L1210 lymphoid leukemia at the dose of 18.2 mg/kg/day x 5 was determined as mean survival of treated group compared to untreated; 14.5/10. Type of assay: functional, Mus musculus. The procedure, abridged: (§2)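 C3D2F1/J female mice (C3H/HeJ female × DBA/2J male), groups of six to eight, average weight 25 g. Inoculated ip with 1 × 10^6 L1210 ascites cells taken from DBA/2Ha donor mice bearing 3-5 day old tumors. Compounds were dissolved in 0.154 N NaOH, neutralized with 0.154 N HCl (final 0.9% NaCl), and given ip daily for 5 days from 24 h post-implant. Median survival T/C; ILS = (T/C − 1) × 100; 30-day survivors counted.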

Assay [4] has as its system L1210. Description: Antitumor activity in the mice with intraperitoneal implanted L1210 lymphoid leukemia at the dose 9.2 mg/kg/day x 5 was determined as Survival time in days; Range is 14-42 days. Type of assay: functional, Mus musculus. The procedure, abridged: as §2
The test system of assay [5] is L1210. Kind of assay: Antitumor activity in the mice with intraperitoneal implanted L1210 lymphoid leukemia at the dose 25 mg/kg/day x 5 was determined as percentage increase in the life span as compared with control tumor bearers. The class given is functional. The settings on record: Mus musculus, L1210, ip. Put shortly: as §1
In assay [6] the test system is L1210. Kind of assay: Antitumor activity in the mice with intraperitoneal implanted L1210 lymphoid leukemia at the dose 18.2 mg/kg/day x 5 was determined and number of animals survived on 30 th day were reported; 0/8. The class given is functional, Mus musculus. Put shortly: as §1
In assay [7] the test system is L1210. Kind of assay: Antitumor activity in the mice with intraperitoneal implanted L1210 lymphoid leukemia at the dose 5 mg/kg/day x 5 was determined as percentage increase in the life span as compared with control tumor bearers. Type of assay: functional. Particulars: Mus musculus, L1210, ip. Put shortly:
as §1

The test system of assay [8] is L1210. Kind of assay: Antitumor activity in the mice with intraperitoneal implanted L1210 lymphoid leukemia at the dose 18.2 mg/kg/day x 5 was determined as percentage increase in the life span as compared with control tumor bearers. The settings on record: Mus musculus, L1210, ip. The class given is functional. Put shortly: as §1
Assay [9] deals with L1210. Kind of assay: Antitumor activity in the mice with intraperitoneal implanted L1210 lymphoid leukemia at the dose of 9.2 mg/kg/day x 5 was determined as mean survival of treated group compared to untreated; 17/9. Type of assay: functional, Mus musculus.
Assay [10] has as its system L1210. Description: Antitumor activity in mice with intraperitoneal implanted L1210 lymphoid leukemia at the dose 25 mg/kg/day x 5 was determined as weight change (g/mouse) on 8th day. Type of assay: functional. The procedure, abridged: (§3)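 C3D2F1/J female mice (C3H/HeJ × DBA/2J), groups of six to eight, average 25 g, inoculated ip with 1 × 10^6 L1210 ascites cells taken from DBA/2Ha donor mice carrying 3-5 day tumors. Compound dissolved in 0.154 N NaOH, then neutralized with 0.154 N HCl to give 0.9% NaCl. Given ip daily for 5 consecutive days starting 24 h after implantation. Body weight change per mouse recorded on day 8.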

Assay [11] concerns L1210. Kind of assay: Antitumor activity in the mice with intraperitoneal implanted L1210 lymphoid leukemia at the dose of 5 mg/kg/day x 5 was determined as mean survival of treated group compared to untreated; 13.5/9. Type of assay: functional, Mus musculus. The procedure, abridged:
as §2

Assay [12] concerns L1210. Description: Antitumor activity in the mice with intraperitoneal implanted L1210 lymphoid leukemia at the dose 9.2 mg/kg/day x 5 was determined and number of animals survived on 30 th day were reported; 1/7. The class given is functional, Mus musculus. Put shortly:
as §2

Assay [13] relates to L1210. Kind of assay: Antitumor activity in the mice with intraperitoneal implanted L1210 lymphoid leukemia at the dose 18.2 mg/kg/day x 5 was determined as Survival time in days; Range is 10-19 days. The class given is functional, Mus musculus. Put shortly:
as §1

Assay [14] concerns L1210. Kind of assay: Antitumor activity in the mice with intraperitoneal implanted L1210 lymphoid leukemia at the dose 25 mg/kg/day x 5 was determined as Survival time in days; Range is 9-16 days. The class given is functional, Mus musculus. Put shortly:
as §1

In assay [15] the test system is L1210. Kind of assay: Antitumor activity in the mice with intraperitoneal implanted L1210 lymphoid leukemia at the dose 9.2 mg/kg/day x 5 was determined as percentage increase in the life span as compared with control tumor bearers. The settings on record: Mus musculus, L1210, ip. Type of assay: functional. The procedure, abridged: as §2
The test system of assay [16] is L1210. Kind of assay: Antitumor activity in the mice with intraperitoneal implanted L1210 lymphoid leukemia at the dose 5 mg/kg/day x 5 was determined as Survival time in days; Range is 9-22 days. The class given is functional, Mus musculus. Put shortly: as §1
Assay [17] relates to L1210. Kind of assay: Antitumor activity in mice with intraperitoneal implanted L1210 lymphoid leukemia at the dose 18.2 mg/kg/day x 5 was determined as weight change (g/mouse) on 8th day. The class given is functional. Put shortly:
as §3

For assay [18], the system named is L1210. Kind of assay: Antitumor activity in mice with intraperitoneal implanted L1210 lymphoid leukemia at the dose 9.2 mg/kg/day x 5 was determined as weight change (g/mouse) on 8th day. The class given is functional. The procedure, abridged: as §3
In assay [19] the test system is L1210. Description: Antitumor activity in mice with intraperitoneal implanted L1210 lymphoid leukemia at the dose 5 mg/kg/day x 5 was determined as weight change (g/mouse) on 8th day. Type of assay: functional. Put shortly:
as §3

For assay [20], the system named is L1210. Kind of assay: Antitumor activity in the mice with intraperitoneal implanted L1210 lymphoid leukemia at the dose 9.2 and 14.9 mg/kg/day x 5 was determined as Survival time in days; Range is 8-10 days. Type of assay: functional, Mus musculus. Put shortly:
as §2

In assay [21] the test system is L1210. Kind of assay: Antitumor activity in the mice with intraperitoneal implanted L1210 lymphoid leukemia at the dose 34.8 and 56.1 mg/kg/day x 5 was determined as percentage increase in the life span as compared with control tumor bearers. Type of assay: functional, Mus musculus. Put shortly:
as §1

Assay [22] has as its system L1210. Kind of assay: Antitumor activity in the mice with intraperitoneal implanted L1210 lymphoid leukemia at the dose 9.2 and 14.9 mg/kg/day x 5 was determined as percentage increase in the life span as compared with control tumor bearers. The class given is functional, Mus musculus. Put shortly:
as §2

Assay [23] relates to L1210. Kind of assay: Antitumor activity in the mice with intraperitoneal implanted L1210 lymphoid leukemia at the dose 9.2 and 14.9 mg/kg/day x 5 was determined and number of animals survived on 30 th day were reported; 0/6. The class given is functional, Mus musculus. Put shortly: as §2
Assay [24] has as its system L1210. Description: Antitumor activity in the mice with intraperitoneal implanted L1210 lymphoid leukemia at the dose of 34.8 and 56.1 mg/kg/day x 5 was determined as mean survival of treated group compared to untreated; 9.5/9. The class given is functional, Mus musculus. Put shortly: as §2
Assay [25] relates to L1210. Kind of assay: Antitumor activity in the mice with intraperitoneal implanted L1210 lymphoid leukemia at the dose of 9.2 and 14.9 mg/kg/day x 5 was determined as mean survival of treated group compared to untreated; 9.5/9. Type of assay: functional, Mus musculus.
The subject of assay [26] is L1210. Description: Antitumor activity in mice with intraperitoneal implanted L1210 lymphoid leukemia at the dose 34.8 and 56.1 mg/kg/day x 5 was determined as weight change (g/mouse) on 8th day. Type of assay: functional. Put shortly:
as §3

The subject of assay [27] is L1210. Kind of assay: Antitumor activity in mice with intraperitoneal implanted L1210 lymphoid leukemia at the dose 9.2 and 14.9 mg/kg/day x 5 was determined as weight change (g/mouse) on 8th day. The class given is functional. Put shortly: as §3
Assay [28] has as its system L1210. Description: Antitumor activity in the mice with intraperitoneal implanted L1210 lymphoid leukemia at the dose 34.8 and 56.1 mg/kg/day x 5 was determined as Survival time in days; Range is 8-9 days. The class given is functional, Mus musculus. Put shortly: as §1
Assay [29] has as its system L1210. Description: Antitumor activity in the mice with intraperitoneal implanted L1210 lymphoid leukemia at the dose 34.8 and 56.1 mg/kg/day x 5 was determined and number of animals survived on 30 th day were reported; 0/8. The class given is functional, Mus musculus. The procedure, abridged:
as §1

As to `Nc1ccn([C@@H]2O[C@H](CO)[C@@H](O)[C@@H]2O)c(=O)n1` [CYTARABINE], the Survivors was 0 in the assay with L1210 [1], 0 in the assay with L1210 [2], 0 with L1210 [6] and 1 with L1210 [12]. Further, the values for the T/C in the assay on L1210 [3], in the assay on L1210 [9] and in the assay on L1210 [11] were 14.5, 17 and 13.5, respectively. Besides, the Survival time worked out at 14 days in the assay with L1210 [4], 10 days in the assay on L1210 [13], 9 days in the assay on L1210 [14] and 9 days with L1210 [16]. For the same compound, in the assay with L1210 [5], the ILS at 25 mg/kg/day came to 19%. In addition, in the assay with L1210 [7], the ILS at 5 mg/kg/day came out at 50%. Also, the ILS at 18.2 mg/kg/day in the assay with L1210 [8] turned out to be 45%. The Weight change in the assay with L1210 [10] was -3.8 g mouse-1; in the assay on L1210 [17], -3.64 g mouse-1; in the assay on L1210 [18], -0.63 g mouse-1; in the assay with L1210 [19], 2 g mouse-1. Besides, the ILS at 9.2 mg/kg/day with L1210 [15] came out at 89%.
Take `C[C@@H]1C[C@H]2[C@@H]3CCC4=CC(=O)C=C[C@]4(C)[C@@]3(F)[C@@H](O)C[C@]2(C)[C@@]1(O)C(=O)CO.Nc1ccn([C@@H]2O[C@H](CO)[C@@H](O)[C@@H]2O)c(=O)n1`: the Survival time in the assay on L1210 [20] and with L1210 [28] was 8 days throughout. Further, the values for the ILS with L1210 [21] and in the assay with L1210 [22] were -6% and -14%, respectively. Further, the Survivors with L1210 [23] and in the assay with L1210 [29] was 0 throughout. Also, the T/C stood at 8.5 in the assay on L1210 [24] and 9.5 in the assay on L1210 [25]. Besides, the Weight change with L1210 [26] was -2.72 g mouse-1; in the assay with L1210 [27], -4.23 g mouse-1.
